From ChEMBL document CHEMBL5252539, “In vitro biological evaluation of new antimycobacterial salicylanilide-tuftsin conjugates” (Eur J Med Chem, 2017)
Values after ≈ are worked out from the molar mass of the structure shown. Active and inactive are the calls of the source. No cut-off for these calls is given here. *1 amine or outer side, *2 acyl side, *3 side chain or, on linkers, in order; H or OH if unused. Where a SMILES comes first, the peptide text is derived from it. [ ]: non-standard residue; d: D form. The star is where a group is joined. X1 = C/C(=N\OCC(=O)[*:2])c1ccc(N[*:1])cc1; Benzoyl(5-Br-2-OH) = O=C(c1cc(Br)ccc1O)*; Decanoyl = CCCCCCCCCC(=O)*

Columns and labels:
[1] = system: Mycobacterium tuberculosis; experiment: Antimycobacterial activity against Mycobacterium tuberculosis H37Rv ATCC 27294 assessed as reduction in bacterial growth after 28 days by serial dilution method; format: functional; details: H37Rv ATCC 27294, 672 h, time 28 day
Outline: (§1)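 Broth MIC in Sula semisynthetic medium, pH 6.5; 4-week incubation, with 21-day values […] where indicated. Drug-free inoculated bacteria served as growth control. MIC also expressed as drug content (µg/mL) = MIC (µM) × average SAL molar mass × number of SAL per conjugate / 1000.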

[2] = Stability of the compound in DMSO at 4 degree C at 2 mM up to 3 weeks by reverse phase HPLC analysis; format: physicochemical; details: 504 h, 2000 µM
Outline: (§2)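 Stability followed by analytical RP-HPLC and mass spectrometry under assay conditions: in DMSO at 4 °C over 3 weeks, in serum-free RPMI-1640 at 37 °C over 1 week, and in complete RPMI-1640 at 37 °C over 1 day.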

[3] = Stability of the compound in serum free RPMI-1640 medium containing 2% DMSO at 1 mg/ml after 1 week by reverse phase HPLC analysis; details: time 1.0 weeks; outline: as §2
[4] = Stability of the compound in complete RPMI-1640 medium containing 2% DMSO at 1 mg/ml after 24 hrs by reverse phase HPLC analysis; outline: as §2
[5] = Retention time of the compound by RP-HPLC analysis; format: physicochemical
Outline: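 Analytical RP-HPLC on a C18 column (5 μm, 100 Å, 4.6 × 150 mm). Eluent A 0.1% TFA in water, eluent B 0.1% TFA in acetonitrile-water 80:20. Gradient 0% B for 5 min, to 60% B at 15 min, to 100% B at 25 min. Flow 1 mL/min, detection at 220 nm.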

[6] = system: Mycobacteroides abscessus; experiment: Antimycobacterial activity against Mycobacterium abscessus ATCC 19977 assessed as reduction in bacterial growth after 7 days by serial dilution method; format: functional; details: ATCC 19977, 168 h, time 7 day
Outline: (§3)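 MIC determined in Sula semisynthetic medium, pH 6.5, 1 week incubation. Growth inhibition confirmed by plating on Löwenstein-Jensen solid medium and counting CFU. Bacteria inoculated without drug served as growth control.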

[7] = system: Mycobacterium tuberculosis; experiment: Antimycobacterial activity against Mycobacterium tuberculosis H37Rv ATCC 27294 assessed as reduction in colony forming unit after 28 days by serial dilution method; format: functional, organism-based; details: time 28.0 day
Outline: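 After the 4-week MIC incubation in Sula semisynthetic medium (pH 6.5), growth inhibition confirmed by plating on Löwenstein-Jensen solid medium and counting colony forming units.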

[8] = system: Mycobacteroides abscessus; experiment: Antimycobacterial activity against Mycobacterium abscessus ATCC 19977 assessed as reduction in colony forming unit after 7 days by serial dilution method; format: functional, organism-based; details: time 7.0 day; outline: as §3
MONO-MAC-6 = experiment: Cytostatic activity against human MONO-MAC-6 cells assessed as reduction in cell viability incubated for 24 hrs by MTT assay; format: functional, cell-based; details: MONO-MAC-6, 24 h
Outline: (§4)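 MTT viability assay after 24 h exposure of MonoMac6 human monocytic cells or HepG2 human hepatocellular carcinoma cells. Top concentration 200 μM. IC50 taken from dose-response curves as the concentration reducing viability to 50% of maximal.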

HepG2 = experiment: Cytostatic activity against human HepG2 cells assessed as reduction in cell viability incubated for 24 hrs by MTT assay; format: functional, cell-based; details: HepG2, 24 h; outline: as §4
[9] = Selectivity index, ratio of IC50 for cytostatic activity against human MONO-MAC-6 cells to MIC for antimycobacterial activity against Mycobacterium tuberculosis H37Rv ATCC 27294; format: toxicity, cell-based; details: read-out: Selectivity Index
Outline: (§5)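 MTT assay on MonoMac6 or HepG2 cells after 24 h exposure, top concentration 200 µM. SI = IC50 (µM)/MIC (µM) against H37Rv from the 4-week Sula medium assay.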

[10] = Selectivity index, ratio of IC50 for cytostatic activity against human HepG2 cells to MIC for antimycobacterial activity against Mycobacterium tuberculosis H37Rv ATCC 27294; format: toxicity, cell-based; details: read-out: Selectivity Index; outline: as §5
[11] = Cytotoxicity against mouse bone marrow derived macrophages assessed as reduction in cell viability incubated for 48 hrs by MTT assay; format: toxicity, cell-based, Macrophage
Outline: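 Murine bone marrow-derived macrophages exposed for 48 h, viability by MTT. Highest concentration tested 100 µM. IC50 taken from dose-response curves.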

[12] = Selectivity index, ratio of IC50 for cytotoxicity against mouse bone marrow derived macrophages to MIC for antimycobacterial activity against Mycobacterium tuberculosis H37Rv ATCC 27294; format: toxicity; details: read-out: Selectivity Index
Outline: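 Murine bone marrow-derived macrophages exposed for 48 h, top concentration 100 µM. Viability read by MTT and IC50 taken from dose-response curves. SI = IC50/MIC against H37Rv.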

[13] = Stability in rat liver lysosomal homogenate assessed as drug degradation at 50 uM and measured upto 24 hrs by HPLC-MS analysis; format: ADME, subcellular, Lysosome; details: tissue homogenate
Outline: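 Conjugates incubated in rat liver lysosomal homogenate. Reaction mixtures sampled at 5 min, 1 h, 2 h, 4 h, 8 h and 24 h and analysed by HPLC-MS (chromatograms and mass spectra) to identify intact conjugate, fragments and cleavage sites.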

[14] = system: Mycobacterium tuberculosis; experiment: […] antimycobacterial activity against Mycobacterium tuberculosis H37Rv ATCC 27294 infected in human MONO-MAC-6 cells assessed as reduction in colony forming unit at 125 uM for 6 days by colony counting based analysis; format: functional, organism-based; details: time 6.0 day
Outline: (§6)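 MonoMac6 monolayers infected with H37Rv, then treated with compound at 125 or 250 µM for 3 days. Treatment repeated with fresh compound solution for another 3 days. Intracellular bacteria quantified as CFU against untreated infected cells.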

[15] = system: Mycobacterium tuberculosis; experiment: […] antimycobacterial activity against Mycobacterium tuberculosis H37Rv ATCC 27294 infected in human MONO-MAC-6 cells assessed as reduction in colony forming unit at 250 uM for 6 days by colony counting based analysis; format: functional, organism-based; details: time 6.0 day; outline: as §6
[16] = Stability of the compound in Sula's semisynthetic medium containing 10% DMSO assessed as free salicylanilide formation at pH 6.5 at 2 mg/ml after 4 weeks at 37 degree C by reverse phase HPLC analysis
Outline: (§7)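 Conjugate incubated in Sula semisynthetic medium (pH 6.5) at 37 °C for 4 weeks. Decomposition to free salicylanilide and 2-hydroxyacetyl-tuftsin derivative followed by analytical RP-HPLC and mass spectrometry.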

[17] = Stability of the compound in Sula's semisynthetic medium containing 10% DMSO assessed as 2-hydroxyacetyl-tuftsin derivative formation at pH 6.5 at 2 mg/ml after 4 weeks at 37 degree C by reverse phase HPLC analysis; outline: as §7
[18] = system: Mycobacterium tuberculosis; experiment: Antimycobacterial activity against Mycobacterium tuberculosis H37Rv ATCC 27294 assessed as reduction in bacterial growth after 21 days by serial dilution method; format: functional; details: H37Rv ATCC 27294, 504 h, time 21 day; outline: as §1

Row | SMILES | MIC [1] [µM] | Stability [2] | Stability [3] | Stability [4] | Retention_time [5] [min] | MIC [6] [µM] | Activity [7] | Activity [8] | IC50 (MONO-MAC-6) [µM] | IC50 (HepG2) [µM] | selectivity ratio [9] | selectivity ratio [10] | IC50 at 48 h [11] [µM] | selectivity ratio [12] | Stability [13] | Activity [14] | Activity [15] | Stability [16] | Stability [17] | MIC [18] [µM]
1 | C/C(=N\OCC(=O)N[C@H](C(=O)N[C@@H](CCCCN)C(=O)N1CCC[C@H]1C(=O)N[C@@H](CCCCN)C(=O)NCC(=O)N[C@H](C(=O)N[C@@H](CCCCN)C(=O)N1CCC[C@H]1C(=O)N[C@@H](CCCCN)C(=O)NCC(=O)N[C@H](C(=O)N[C@@H](CCCCN)C(=O)N1CCC[C@H]1C(=O)N[C@@H](CCCCN)C(=O)NCC(=O)N[C@H](C(=O)N[C@@H](CCCCN)C(=O)N1CCC[C@H]1C(=O)N[C@@H](CCCCN)C(=O)NCC(N)=O)[C@@H](C)O)[C@@H](C)O)[C@@H](C)O)[C@@H](C)O)c1ccc(NC(=O)c2cc(Br)ccc2O)cc1 ({Benzoyl(5-Br-2-OH)}-[X1]TKPKGTKPKGTKPKGTKPKG-NH2) | 81.5 (≈ 200 µg/mL) | Stable | Stable | Stable | 14.3 | 40.8 (≈ 100 µg/mL) | Active | Active | > 200 | 81.9 | > 2.5 | 1 | > 100 | 1.2 | Unstable | Active | Active | Stable | Stable | 
2 | CCCCCCCCCC(=O)NCCCC[C@H](NC(=O)[C@@H]1CCCN1C(=O)[C@H](CCCCN)NC(=O)[C@@H](NC(=O)CO/N=C(\C)c1ccc(NC(=O)c2cc(Br)ccc2O)cc1)[C@@H](C)O)C(=O)NCC(=O)N[C@H](C(=O)N[C@@H](CCCCN)C(=O)N1CCC[C@H]1C(=O)N[C@@H](CCCCN)C(=O)NCC(=O)N[C@H](C(=O)N[C@@H](CCCCN)C(=O)N1CCC[C@H]1C(=O)N[C@@H](CCCCN)C(=O)NCC(=O)N[C@H](C(=O)N[C@@H](CCCCN)C(=O)N1CCC[C@H]1C(=O)N[C@@H](CCCCN)C(=O)NCC(N)=O)[C@@H](C)O)[C@@H](C)O)[C@@H](C)O ({Benzoyl(5-Br-2-OH)}-[X1]TKPK(Decanoyl)GTKPKGTKPKGTKPKG-NH2) |  | Stable | Stable | Stable | 16.4 | 76.7 (≈ 200 µg/mL) | Active | Active | 24.9 | 113 | 0.3 | 1.5 | 71.9 | 0.9 | Unstable | Active | Active |  |  | 76.7 (≈ 200 µg/mL)
